# rCAG binder = binds r(CAG) RNA repeats; r(CAG) RNA repeat, TO-PRO-1 dye displacement fluorescence; inhibition, % at 3 µM; actives 1.3% (n = 370,000); AID 651821;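 active = inhibition above the plate cutoff, the mean of all test compounds on that plate plus 3 SD, cut at about 35% in these data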;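 note: higher means more dye released from RNA so lower well fluorescence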
# TCR CD3 inh = blocks the human TCR-CD3 interaction. inhibition, % at 9.4 µM. TAMRA-labeled TCR probe fluorescence, biochemical. AID 651800. actives 0.37% (n = 360,000); in the data active = inhibition above about 19%;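 note: recombinant mutant TCR 2C K166C tagged with TAMRA read by polarization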
# HTRA1 inhibitor = blocks human HTRA1 serine peptidase | recombinant HTRA1, FP-rhodamine activity-based probe, fluorescence polarization | actives 0.5% (n = 340,000) | inhibition, % at 5.96 µM; in the data active = inhibition above about 36%
# Target sequence (Q92743 whole entry, looked up): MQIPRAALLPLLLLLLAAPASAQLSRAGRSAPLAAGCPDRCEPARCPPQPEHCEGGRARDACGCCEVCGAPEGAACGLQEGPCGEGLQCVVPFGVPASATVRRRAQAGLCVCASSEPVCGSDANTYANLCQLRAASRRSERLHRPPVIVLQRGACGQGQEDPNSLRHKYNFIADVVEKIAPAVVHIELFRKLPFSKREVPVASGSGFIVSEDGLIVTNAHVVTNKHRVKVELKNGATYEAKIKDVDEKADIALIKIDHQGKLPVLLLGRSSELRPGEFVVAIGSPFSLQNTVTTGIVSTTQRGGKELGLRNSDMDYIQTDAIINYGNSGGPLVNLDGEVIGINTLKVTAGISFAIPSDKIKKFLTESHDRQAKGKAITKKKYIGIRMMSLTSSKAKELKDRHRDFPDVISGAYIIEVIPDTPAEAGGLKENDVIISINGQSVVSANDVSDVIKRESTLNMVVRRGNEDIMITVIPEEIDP
# SIAE inh = human SIAE inhibition, primary screen; SIAE FP-Rh probe binding, fluorescence polarization; inhibition, % at 9.66 µM; actives 0.69% (n = 370,000); AID 1053197;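 active = inhibition above a cutoff: mean of compounds within the control limits plus 3 SD of those, cut at about 17% in these data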
# ABHD4 inh = inhibitors of mouse ABHD4; inhibition, % at 8.92 µM; actives 0.54% (n = 370,000); Q8VD66; purified mABHD4, FP-Rh probe fluorescence polarization; AID 720543;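 active = inhibition exceeding the mean over every tested compound plus 3 SD, cut at about 30% in these data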
#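 system = mouse ABHD4 enzyme, wild type | medium = HEPES pH 7.0, NaCl, Pluronic buffer | also added = FP-Rh probe | incubation = Enzyme–compound pre-incubation 45 min, then probe 60 min, both 25 °C | technique = fluorescence polarization, excitation 525 nm, emission 598 nm, BODIPY TMR filters | controls = S159A mutant high control, sample median low control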
# rCAG bind conf = r(CAG) RNA repeat binding, confirmation. shares compounds with rCAG binder. TO-PRO-1 dye displacement fluorescence. inhibition, % at 3 µM. actives 70% (n = 4,300). AID 652065;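 active = inhibition above a per-plate cutoff, the mean inhibition of sample wells plus 3 SD, cut at about 35% in these data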;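 note: loss of TO-PRO-1 fluorescence as compound displaces dye from 1x1 AA loop RNA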
# dCAG dye counter = counter-screen for rCAG RNA binders: DNA CAG dye complex inhibitors | shares compounds with rCAG binder | d(CAG) DNA oligo TO-PRO-1 dye displacement, fluorescence | inhibition, % at 3 µM | actives 94% (n = 4,300) | AID 652068;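 active = inhibition above its plate's cutoff, the mean test-well inhibition plus 3 SD, cut at about 4.8% in these data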;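 note: hits displace the dye from DNA and so lower well fluorescence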
# DNA CAG DR = counter-screen for rCAG binders: inhibitors of DNA CAG TO-PRO-1 complex | shares compounds with rCAG binder | DNA CAG/GTC duplex TO-PRO-1 dye displacement fluorescence | IC50, µM | actives 20% (n = 250) | AID 686960; in the data active = IC50 below about 10 µM
# Hits are given with their value; – = inactive; · = no result given. Only some compounds are listed: those with a hit (about 2.5% of all), similar ones and a draw of the others.
SMILES,rCAG binder,TCR CD3 inh,HTRA1 inhibitor,SIAE inh,ABHD4 inh,rCAG bind conf,dCAG dye counter,others
O=C(O)CCC(C(=O)O)n1c(O)c(C2=c3ccccc3=NC2=O)sc1=S (stereo unspecified),–,–,–,–,–,·,·,
O=C(Nc1cccc([N+](=O)[O-])c1)c1cc2ccccc2cc1O,39.0,–,–,–,–,37.3,15.8,
N/C(=N\N=C\c1cccs1)SC1CC(=O)N(c2ccc(Br)cc2)C1=O (stereo unspecified),38.2,–,–,–,–,70.4,24.8,DNA CAG DR=–
COc1cc(C(NC(C)=O)NC(C)=O)ccc1OCc1ccccc1,–,–,–,–,–,·,·,
O=C(O)COc1ccccc1/C=N/NC(=O)Cc1csc(Nc2cccc(C(F)(F)F)c2)n1,58.6,–,·,–,–,55.0,17.1,
C/C(=N\NC(=O)c1ccc(-c2ccccc2)cc1)c1ccco1,–,–,–,–,–,·,·,
Cc1cccc(NC(=O)CN2C(=O)N/C(=C/c3ccc(C)o3)C2=O)c1,–,–,–,–,–,·,·,
CNC(=O)NC(=O)C(c1ccccc1)N(C)CC1COc2ccccc2O1 (stereo unspecified),–,–,–,–,–,·,·,
Cc1cc(=O)[nH]c(SCC2(O)C3CC4CC(C3)CC2C4)n1 (stereo unspecified),–,–,–,–,–,·,·,
O=C(CSc1nnc(COc2ccccc2)n1-c1ccccc1)Nc1ccc(S(=O)(=O)Nc2nccs2)cc1,75,·,·,–,–,65,28,
CON(C)c1nc(OCCNC(=O)OCc2ccc(Cl)cc2C)nc(N(C)C)n1,–,–,–,–,–,·,·,
O=C(NC(Cc1c[nH]c2ccccc12)C(=O)Nc1ccc(OC(F)(F)F)cc1)c1cccs1 (stereo unspecified),–,–,–,–,–,·,·,
Cc1ccc(-c2cc(C(=O)Nc3ccc(S(=O)(=O)Nc4nccs4)cc3)c3ccccc3n2)c(C)c1,68,–,–,–,–,71,30,DNA CAG DR=–
O=C(/C=C/c1ccc(O)c([N+](=O)[O-])c1)c1ccc2ccccc2c1,42.3,–,–,–,–,77.9,39.2,
O=C(CSc1ccccn1)Nc1ccc2c(c1)C(=O)c1ccccc1C2=O,–,–,–,–,–,·,·,
CC(C)(C)c1ccc(N/N=C(\C#N)S(=O)(=O)C(C)(C)C)cc1,36,–,–,–,–,50,19,
Cc1ccc(-c2csc3nc(SCC(=O)Nc4ccc(Cl)c(C(=O)O)c4)[nH]c(=O)c23)cc1,81,–,–,–,–,55,20,
Fc1ccc(-c2n[nH]c(=S)n2N=Cc2ccc(OCc3ccccc3)cc2)cc1,66.8,·,·,–,–,46.7,16.7,
O=C(Nc1cccc(S(=O)(=O)NC2=NCCCCC2)c1)c1cc(-c2ccco2)nc2ccccc12,34.8,–,–,–,–,–,15.7,
CCOc1ccc(C(=O)CCC(=O)Nc2ncccc2O)cc1,–,–,–,–,–,·,·,
O=C(Cn1cc(COc2ccc3ccccc3c2)nn1)NS(=O)(=O)c1cccc(OC(F)F)c1,55,–,·,–,–,71,23,DNA CAG DR=9.3
O=c1oc2ccccc2cc1-c1nc2ccccc2o1,–,–,–,–,–,·,·,
O=C1c2cccc3c(N4CCCCC4)ccc(c23)C(=O)N1c1ccccn1,–,–,–,–,–,·,·,
O=Cc1cccc(OCc2cn(CC(=O)c3ccc(O)cc3)nn2)c1,–,–,–,–,–,·,·,
COc1ccc(NC(=O)Nc2ccccc2OC)cc1,–,–,–,–,–,·,·,
O=C(O)c1[nH]c2ccc(Cl)cc2c1CC(=O)N1CCN(C(=O)c2ccco2)CC1,–,–,–,–,–,·,·,
Cc1noc(C)c1CN1C(=O)c2cccc([N+](=O)[O-])c2C1=O,–,–,–,–,–,·,·,
COc1ccccc1-c1cccc([C@@H]2C[C@H]3[C@H](CON3C)CN2Cc2ccccc2)c1,–,–,–,–,–,·,·,
CCn1nc(NS(=O)(=O)c2ccccc2[N+](=O)[O-])c2cc3cccc(C)c3nc21,74,–,–,–,–,54,21,
O=[N+]([O-])c1ccc(S(=O)(=O)Nc2nc3ccccc3nc2Nc2ccccc2)cc1,–,–,·,–,–,·,·,

# Screens as filed in PubChem BioAssay.
